In ChEMBL document CHEMBL1129604, “Design, synthesis, and evaluation of nonpeptidic inhibitors of human rhinovirus 3C protease” (J Med Chem, 1996):

Tests used:
[1] = target: T1, Human rhinovirus A protease (Human rhinovirus sp., UniProt Q4U254); test: Inhibition of human rhinovirus 3C protease; design: species or system Rhinovirus B
T1 sequence (Q4U254 whole entry): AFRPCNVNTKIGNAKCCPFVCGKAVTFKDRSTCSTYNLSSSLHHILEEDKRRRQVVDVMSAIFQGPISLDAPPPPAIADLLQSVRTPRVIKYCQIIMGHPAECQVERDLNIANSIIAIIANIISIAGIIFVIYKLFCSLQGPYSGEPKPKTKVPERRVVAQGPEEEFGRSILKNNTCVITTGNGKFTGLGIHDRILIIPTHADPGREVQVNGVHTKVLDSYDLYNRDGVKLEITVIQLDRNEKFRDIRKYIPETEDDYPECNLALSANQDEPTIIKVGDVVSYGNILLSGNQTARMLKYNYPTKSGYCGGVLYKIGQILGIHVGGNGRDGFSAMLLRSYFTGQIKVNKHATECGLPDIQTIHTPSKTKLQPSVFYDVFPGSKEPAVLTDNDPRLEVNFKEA
How it was run: (§1)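 Buffer was 50 mM Tris pH 7.6, 1 mM EDTA, 2% DMSO at 30 °C. Enzyme and inhibitor were preincubated 10 min before substrate start. Fluorescence ex 336/em 490 nm. Ki came from nonlinear fit of initial velocity versus inhibitor.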

[2] = tested on: HeLa; test: Compound was tested for the 50% toxic concentration against Human Rhinovirus-14 (HRV-14) in Hela cells; assay type: functional; settings: read-out: TC50 (the source's name)
How it was run: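 HI-HeLa cells in MEM with 10% FBS, mock-infected with medium only, resuspended at 8 × 10^5 cells/mL and incubated with compound. After two days, XTT/PMS was added and formazan was read at 450/650 nm. CC50 is the concentration lowering formazan to 50% of compound-free uninfected cells.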

[3] = tested on: HeLa; test: Compound was tested for the antiviral activity against Human Rhinovirus -14(HRV-14) in HeLa cells; assay type: functional, cell-based
How it was run: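 Cell protection assay in HI-HeLa cells (MEM, 10% FBS). Cells were infected with HRV-14 at moi 0.13, resuspended at 8 × 10^5 cells/mL and incubated with compound for two days. XTT/PMS formazan was read at 450/650 nm. EC50 is the concentration restoring formazan to 50% of compound-free uninfected cells.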

[4] = Theuraptic index was reported; assay type: functional
How it was run: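 TI is CC50 (uninfected HI-HeLa, XTT formazan) divided by EC50 (HRV-14-infected HI-HeLa, moi 0.13, two days, XTT read at 450/650 nm).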

[5] = tested on: Enterovirus; test: Compound was tested for the inhibitory activity of compound towards human rhinovirus 3C protease; assay type: functional, organism-based; how it was run: as §1
[6] = (§2) Percentage inhibition of Cathepsin (human liver) at 100 uM conc of drug; assay type: functional
[7] = target: Chymotrypsinogen A (Bos taurus) (UniProt P00766); test: (§3) Percentage inhibition of bovine chymotrypsin at 100 uM conc of drug; assay type: functional
[8] = target: T2, Neutrophil elastase (Homo sapiens) (UniProt P08246); test: (§4) Percentage inhibition of Pancreatic elastase at 100 uM conc of drug; assay type: functional
T2 sequence (whole entry): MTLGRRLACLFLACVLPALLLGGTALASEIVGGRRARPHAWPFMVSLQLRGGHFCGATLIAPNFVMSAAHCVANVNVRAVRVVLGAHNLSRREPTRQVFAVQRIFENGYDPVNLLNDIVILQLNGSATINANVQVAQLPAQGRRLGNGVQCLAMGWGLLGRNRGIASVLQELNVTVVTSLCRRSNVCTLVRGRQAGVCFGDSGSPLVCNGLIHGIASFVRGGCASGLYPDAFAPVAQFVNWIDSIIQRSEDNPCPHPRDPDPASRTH

[9] = target: T3, Serine protease 1 (Bos taurus) (UniProt P00760); test: (§5) Percentage inhibition of bovine trypsin at 100 uM conc of drug; assay type: functional
T3 sequence (whole entry): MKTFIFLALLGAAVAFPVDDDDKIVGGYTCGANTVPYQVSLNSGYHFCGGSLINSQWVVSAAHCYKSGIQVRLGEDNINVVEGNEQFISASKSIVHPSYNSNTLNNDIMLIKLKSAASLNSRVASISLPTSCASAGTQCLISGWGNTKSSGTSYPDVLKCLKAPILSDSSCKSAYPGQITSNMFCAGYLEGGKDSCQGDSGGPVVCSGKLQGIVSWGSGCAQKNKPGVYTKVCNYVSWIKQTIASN

[10] = target: Prothrombin (Homo sapiens) (UniProt P00734); test: (§6) Percentage inhibition of human thrombin at 100 uM conc of drug; assay type: functional
[11] = tested on: Enterovirus; test: Compound was tested for the inhibitory activity of compound towards human rhinovirus-89 3C protease; assay type: functional, organism-based
How it was run: (§7)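 3CP from HRV-16, -2 or -89 was cloned from infected-HeLa cDNA (3A C-terminus–3B–3C region), expressed in E. coli and purified. The same FRET assay (1 μM DABCYL/EDANS peptide, 50 mM Tris pH 7.6, 1 mM EDTA, 2% DMSO, 30 °C, 10 min preincubation) was run at 100–200 nM enzyme. Ki was obtained by nonlinear regression of initial velocities.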

[12] = as §2
[13] = target: Chymotrypsinogen A (Bos taurus) (UniProt P00766); test: as §3
[14] = target: T2, Neutrophil elastase (Homo sapiens); test: as §4
[15] = target: Prothrombin (Homo sapiens) (UniProt P00734); test: as §6
[16] = target: T3, Serine protease 1 (Bos taurus); test: as §5
[17] = tested on: Enterovirus; test: Compound was tested for the inhibitory activity of compound towards human rhinovirus-2 3C protease; assay type: functional, organism-based; how it was run: as §7
[18] = tested on: Enterovirus; test: Compound was tested for the inhibitory activity of compound towards human rhinovirus-16 3C protease; assay type: functional, organism-based; how it was run: as §7
[19] = Percentage inhibition of Cathepsin (human liver) at 10 uM conc of drug
[20] = target: Chymotrypsinogen A (Bos taurus) (UniProt P00766); test: Percentage inhibition of bovine chymotrypsin at 50 uM conc of drug

For `NC(=O)c1ccc2c(c1)C(=O)C(=O)N2CCCc1ccccc1`, which Ki [1] is on record?
The Ki was 27 nM.

And the CC50 [2]?
Its CC50 is 7.1 µM.

And the EC50 [3]?
Its EC50 is over 7.1 µM.

With `COC(=O)c1ccc2c(c1)C(=O)C(=O)N2C` as the compound, how does the Ki [1] read?
Its Ki is 30000 nM.

What about the CC50 [2] of the same compound?
The CC50 was over 100 µM.

What about the EC50 [3] of the same compound?
The EC50 was 56 µM.

What about the TI [4] of the same compound?
Its TI is over 2.

With `Cc1ccc(CN2C(=O)C(=O)c3cc(C(N)=O)ccc32)cc1` as the compound, how does the Ki [1] read?
The Ki was 10 nM.

Which Ki [1] does the source give for `CNC(=O)c1ccc2c(c1)C(=O)C(=O)N2C` here?
Its Ki is 12000 nM.

Which Ki [1] does the source give for `COc1cccc(CN2C(=O)C(=O)c3cc(C(N)=O)ccc32)c1` here?
Its Ki is 29 nM.

And the CC50 [2]?
The CC50 was 20 µM.

What about the EC50 [3] of the same compound?
The EC50 was over 20 µM.

For `NC(=O)c1ccc2c(c1)C(=O)C(=O)N2Cc1ccc2cc(O)ccc2c1`, which Ki [1] is on record?
The Ki was 4 nM.

With `NC(=O)c1ccc2c(c1)C(=O)C(=O)N2Cc1ccc(-c2ccccc2)cc1` as the compound, how does the Ki [1] read?
Its Ki is 48 nM.

With `NC(=O)c1ccc2c(c1)C(=O)C(=O)N2C/C=C/c1ccccc1` as the compound, how does the Ki [5] read?
Its Ki is 11 nM.

What about the inhibition at 100 µM [6] of the same compound?
The inhibition at 100 µM was 27%.

And the inhibition [7]?
The inhibition was 67%.

And the CC50 [2]?
The CC50 was 9.6 µM.

And the EC50 [3]?
Its EC50 is 6.3 µM.

And the inhibition [8]?
Its inhibition is 40%.

And the inhibition [9]?
The inhibition was 0%.

What about the TI [4] of the same compound?
Its TI is 1.5.

And the inhibition [10]?
The inhibition was 34%.

For `CN1C(=O)C(=O)c2cc(C(N)=S)ccc21`, which Ki [1] is on record?
Its Ki is 11000 nM.

Which Ki [1] does the source give for `CN(C)C(=O)c1ccc2c(c1)C(=O)C(=O)N2C` here?
The Ki was 33000 nM.

Which results are given for `NC(=O)c1ccc2c(c1)C(=O)C(=O)N2Cc1cc(O)cc(O)c1`?
Ki [1]: 4 nM; CC50 [2]: > 100 µM; EC50 [3]: > 100 µM

Which Ki [5] does the source give for `CN1C(=O)C(=O)c2cc(C(N)=O)ccc21` here?
Its Ki is 51 nM.

And the Ki [11]?
The Ki was 35 nM.

What about the inhibition [12] of the same compound?
The inhibition was 0%.

And the inhibition [13]?
The inhibition was 0%.

What about the CC50 [2] of the same compound?
Its CC50 is 270 µM.

And the EC50 [3]?
The EC50 was 66 µM.

And the inhibition [14]?
Its inhibition is 0%.

And the inhibition [15]?
The inhibition was 0%.

What about the inhibition [16] of the same compound?
Its inhibition is 0%.

What about the Ki [17] of the same compound?
Its Ki is 77 nM.

What about the TI [4] of the same compound?
Its TI is 4.

And the Ki [18]?
The Ki was 40 nM.

With `CN1C(=O)C(=O)c2ccccc21` as the compound, how does the Ki [1] read?
The Ki was over 100000 nM.

For `NC(=O)c1ccc2c(c1)C(=O)C(=O)N2Cc1ccccc1`, which Ki [1] is on record?
Its Ki is 19 nM.

What about the CC50 [2] of the same compound?
The CC50 was 50.1 µM.

What about the EC50 [3] of the same compound?
The EC50 was 14.1 µM.

And the TI [4]?
Its TI is 3.5.

With `CC(=O)c1ccc2c(c1)C(=O)C(=O)N2C` as the compound, how does the Ki [1] read?
The Ki was 1200 nM.

Which Ki [1] does the source give for `CN1C(=O)C(=O)c2cc([N+](=O)[O-])ccc21` here?
Its Ki is 9700 nM.

For `CN1C(=O)C(=O)c2cc(C#N)ccc21`, which Ki [1] is on record?
The Ki was 51000 nM.

Which results are given for `CN1C(=O)C(=O)c2cc(C(=O)O)ccc21`?
Ki [1]: 10000 nM; CC50 [2]: > 100 µM; EC50 [3]: > 100 µM

Which Ki [1] does the source give for `CN1C(=O)C(=O)c2cc(I)ccc21` here?
The Ki was 30000 nM.

What about the CC50 [2] of the same compound?
Its CC50 is over 100 µM.

And the EC50 [3]?
The EC50 was 71 µM.

What about the TI [4] of the same compound?
Its TI is over 1.

With `Cc1ccc(CN2C(=O)C(=O)c3cc(C(N)=O)ccc32)cc1C` as the compound, how does the Ki [1] read?
The Ki was 6 nM.

Which Ki [1] does the source give for `COc1ccc2cc(CN3C(=O)C(=O)c4cc(C(N)=O)ccc43)ccc2c1` here?
Its Ki is 3 nM.

For `NC(=O)c1ccc2c(c1)C(=O)C(=O)N2Cc1ccc2ccccc2c1`, which Ki [1] is on record?
Its Ki is 4 nM.

What about the CC50 [2] of the same compound?
Its CC50 is 10 µM.

What about the EC50 [3] of the same compound?
The EC50 was over 10 µM.

With `COc1cc(CN2C(=O)C(=O)c3cc(C(N)=O)ccc32)cc(OC)c1` as the compound, how does the Ki [1] read?
Its Ki is 25 nM.

For `CN1C(=O)C(=O)c2cc([S+](C)[O-])ccc21` (configuration not stated), which Ki [1] is on record?
The Ki was 8200 nM.

With `CN1C(=O)C(=O)c2cc(Cl)ccc21` as the compound, how does the Ki [1] read?
The Ki was 59000 nM.

Which results are given for `NC(=O)c1ccc2c(c1)C(=O)C(=O)N2Cc1cc2ccccc2s1`?
Ki [5]: 2 nM; Ki [11]: 1.1 nM; inhibition [19]: 0%; inhibition [20]: 25%; CC50 [2]: 5.6 µM; EC50 [3]: > 5.6 µM; inhibition [14]: 0%; inhibition [15]: 0%; inhibition [16]: 0%; Ki [17]: 5.2 nM; Ki [18]: 12 nM

With `NC(=O)c1ccc2c(c1)C(=O)C(=O)N2Cc1cccc(O)c1` as the compound, how does the Ki [1] read?
Its Ki is 11 nM.

What about the CC50 [2] of the same compound?
The CC50 was 20 µM.

What about the EC50 [3] of the same compound?
The EC50 was over 20 µM.
